Neddyl block: blocks human cullin neddylation; actives 0.58% (n = 360,000); AID 651699; TR-FRET cullin neddylation, biochemical; inhibition, % at 25 µM; in the data active means inhibition above about 36%
Arrestin-AP2 inh: inhibitors of human beta-arrestin and AP2 interaction | FITC-arrestin peptide / GST-AP2 beads, flow cytometry; AP2 beta2 appendage carries R879A mutation | inhibition, % at 10 µM | actives 0.31% (n = 340,000) | AID 504490;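 active means inhibition above a set limit, near 3 SD of compounds lacking own fluorescence, cut at about 54% in these data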
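System: GST-AP2 R879A glutathione beads; medium: PBS, Tween 20 0.05%, BSA 0.1%; reagent: fluorescein-tagged arrestin peptide at 50 nM final; schedule: pre-incubation 12 min, peptide binding 1 h, room temperature; detection: flow cytometry, FL1 (488/535 nm); read-out: inhibition as reduced fluorescein signal on beads, percent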
Efflux pump mplx: antifungal efflux pump inhibition, Nile Red retention; actives 0.44% (n = 330,000); AID 485275; inhibition, % at 10 µM; S. cerevisiae Candida pump triplex;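 active means plate passing quality check with inhibition over a set limit, or well fluorescence over plate mean plus 4 SD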;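 further: Nile Red retained in pooled yeast measured as flow cytometry median fluorescence; higher means more Nile Red kept so more efflux inhibition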
DSG3 Ab inh: blocks pemphigus antibody binding to human desmoglein-3; DSG3-coupled beads, scFv-anti-DSG3-GFP binding, flow cytometry; stronger effect = lower value; binding (percent of control), % at 10 µM; actives 0.48% (n = 310,000); AID 588358;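 active means binding more than 3 SD below its plate's average and above zero; inconclusive means below that plate limit but binding exactly zero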;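 further: hits lower antibody fragment binding to DSG3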
Target sequence (P32926 whole entry, looked up, the tested form may be a part): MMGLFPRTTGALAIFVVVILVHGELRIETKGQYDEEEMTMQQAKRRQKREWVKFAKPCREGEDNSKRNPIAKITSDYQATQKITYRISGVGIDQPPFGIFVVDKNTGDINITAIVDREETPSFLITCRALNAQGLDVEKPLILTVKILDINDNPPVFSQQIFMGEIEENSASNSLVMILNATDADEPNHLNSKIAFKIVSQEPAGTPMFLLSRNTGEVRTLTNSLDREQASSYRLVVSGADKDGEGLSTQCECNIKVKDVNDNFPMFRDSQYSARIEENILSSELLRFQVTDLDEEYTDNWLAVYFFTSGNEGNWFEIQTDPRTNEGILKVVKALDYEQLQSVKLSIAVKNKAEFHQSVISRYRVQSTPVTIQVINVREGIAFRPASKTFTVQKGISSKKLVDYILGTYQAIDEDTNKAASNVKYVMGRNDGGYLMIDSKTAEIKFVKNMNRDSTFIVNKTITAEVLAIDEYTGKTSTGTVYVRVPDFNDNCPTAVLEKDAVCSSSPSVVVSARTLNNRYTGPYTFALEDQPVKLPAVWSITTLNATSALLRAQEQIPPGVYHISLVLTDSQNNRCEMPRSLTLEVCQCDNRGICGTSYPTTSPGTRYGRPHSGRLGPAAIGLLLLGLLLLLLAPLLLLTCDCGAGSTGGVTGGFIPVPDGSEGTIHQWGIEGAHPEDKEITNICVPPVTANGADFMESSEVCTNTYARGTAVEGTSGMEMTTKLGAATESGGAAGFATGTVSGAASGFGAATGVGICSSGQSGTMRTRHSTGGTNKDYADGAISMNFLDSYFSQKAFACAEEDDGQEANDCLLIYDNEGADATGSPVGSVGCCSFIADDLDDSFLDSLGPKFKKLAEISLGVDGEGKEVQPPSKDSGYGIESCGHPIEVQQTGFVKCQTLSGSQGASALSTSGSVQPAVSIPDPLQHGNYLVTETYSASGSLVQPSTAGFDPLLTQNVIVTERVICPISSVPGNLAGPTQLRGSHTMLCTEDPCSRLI
Each line names hits and unclear results; the compound was inactive in the other large screens. Most compounds without a hit are left out; they make up all but 1.7% or so of the library.

Cc1ccc(C(C[N+](=O)[O-])c2c(-c3ccccc3O)[nH][nH]c2=O)cc1 (centres undefined)	Neddyl block 40
CC(=O)Nc1cccc(NC(=O)c2cc(-c3cccnc3)nc3ccc(Br)cc23)c1	none
Nc1nc(Nc2ccccc2)nc(NCc2ccco2)c1[N+](=O)[O-]	none
CSc1nncc(/C(C)=N\Nc2cccc(C)c2)n1	none
C/C=C/C=C/C(=O)N1CC2(CC(c3cccc(NC(=O)/C=C/C)c3)=NO2)C[C@@H]1C(N)=O (some centres undefined)	none
O=C(NC1CCOC1=O)c1ccccc1 (centres undefined)	none (no result: Efflux pump mplx)
COc1cc(C(=O)NNC(=O)c2ccc(F)cc2)ccc1OCC(=O)N1CCOCC1	none
Cc1nnc(NC(=O)c2ccc(-c3ccc(Cl)cc3)o2)s1	DSG3 Ab inh 22
CC(C)c1ccccc1NS(=O)(=O)N(C)C	DSG3 Ab inh 49
Cc1ccc(C(=O)O)cc1NS(=O)(=O)c1ccc2c(c1)oc(=O)n2C	none
COc1cc(C(=O)N2CCN(S(=O)(=O)c3cccc(F)c3)CC2)ccc1OCC(=O)N1CCOCC1	DSG3 Ab inh 86.6
Cc1ccc(C)c(NC(=O)CN(C)C(=O)[C@@H](NC(=O)c2ccc(C(C)(C)C)cc2)C(C)C)c1	none
CCOC(=O)C1(Cc2cccc(Cl)c2)CCCN(C(=O)c2ccc(C)nc2)C1 (centres undefined)	DSG3 Ab inh 67
CCOC(=O)N1CCC(NC(=O)c2cc3c(-c4ccc(Cl)cc4)nn(C)c3s2)CC1	DSG3 Ab inh 91 (not shown: Neddyl block)
O=C1/C(=C/c2ccco2)SC(=S)N1CC1CCCO1 (centres undefined)	none
O=Cc1coc2c(ccc3ccccc32)c1=O	Efflux pump mplx 1.9 (no result: Neddyl block, Arrestin-AP2 inh, DSG3 Ab inh)
O=C(Cn1sc2ccccc2c1=O)Nc1ccc(Cl)cc1	DSG3 Ab inh 71.7 (no result: Arrestin-AP2 inh, Efflux pump mplx)
COc1ccc(NC(=O)Nc2ccccc2SC)c(OC)c1	DSG3 Ab inh -6.3
CCCCCC[N+](C)(C)CC/C=C1/c2ccccc2Sc2ccc(Cl)cc21	none (no result: DSG3 Ab inh)
CC(C)N(C(=O)[C@H]1C[C@H](CC(=O)NCC23CC4CC(CC(C4)C2)C3)C(=O)N2CCc3c([nH]c4ccc(Cl)cc34)[C@]12C)C(C)C	none
CCOc1ccc(N2CC(C(=O)Nc3ccc(N4CCOCC4)cc3)CC2=O)cc1 (centres undefined)	DSG3 Ab inh -10
CC(C(=O)O)n1c(-c2ccn[nH]2)n[nH]c1=S (centres undefined)	none
CC(=O)c1ccc(NC(=O)c2ccc(C)c(S(=O)(=O)N3CCOCC3)c2)cc1	DSG3 Ab inh 67
Cn1c(C(=O)NCCCN2CCOCC2)cc2c(=O)n(C)c3ccccc3c21	DSG3 Ab inh 83.5
O=C(Nc1ccc(-c2nc3ccccc3o2)cc1)c1ccc(N2C(=O)C3C4C=CC(C4)C3C2=O)cc1 (centres undefined)	DSG3 Ab inh 55 (not shown: Neddyl block)
COC(=O)CCCn1cc(CN2CC(N3CCN(C4CCN(C)CC4)CC3)CS2(=O)=O)nn1 (centres undefined)	none (no result: Arrestin-AP2 inh, Efflux pump mplx, DSG3 Ab inh)
COC(=O)c1ccc(NC(=O)C2CC(=O)N(c3cc(C)ccc3C)C2)cc1 (centres undefined)	none
COc1ccc(C(C(=O)NC2CCCCC2)N(Cc2cccs2)C(=O)Cc2c[nH]c3ccccc23)cc1 (centres undefined)	DSG3 Ab inh 30
CCCCN(C)CCCN1C(=O)C2C(C(=O)Nc3cccc(OC)c3)C3C=CC2(O3)C1C(=O)NC1CCCCC1C (centres undefined)	none
CC(=O)Nc1ccc(-c2cc(N)n(-c3ccccc3)n2)cc1	none
COc1cc(/C=N/NC(=O)c2cc3c(ccc4ccccc43)o2)cc(OC)c1O	Neddyl block 42.4
O=C(c1cnn(-c2nc3ccccc3s2)c1)c1ccccc1O	DSG3 Ab inh 8.3
COc1ccc(N2CC(C(=O)Nc3ccc(S(=O)(=O)N4CCCC4)cc3)CC2=O)cc1 (centres undefined)	DSG3 Ab inh 31
O=C1CCC(=O)c2ccc3c4c(ccc1c24)CC3	Neddyl block 49 (no result: Efflux pump mplx)
COc1ccc(N(CC(=O)Nc2ccccc2C)S(=O)(=O)c2ccccc2[N+](=O)[O-])c(OC)c1	DSG3 Ab inh 24
O=C(Cn1ncc2c(=O)oc3ccccc3c21)NCC1COc2ccccc2O1 (centres undefined)	DSG3 Ab inh 88
O=C1c2ccccc2C(=O)N1CCCOc1ccccc1	none
COc1ccc(N2CCN(S(=O)(=O)CCNC(=O)COc3cccc(OC)c3)CC2)cc1	DSG3 Ab inh 54
CCCCn1c(-c2ccc(Br)cc2F)nc2c1c(=O)[nH]c(=O)n2CC(C)C	DSG3 Ab inh 55.8
CC1(C(=O)Nc2ccc3c(c2)OCO3)CCN1C(=O)CCc1ccc(Cl)cc1Cl (centres undefined)	none (no result: Arrestin-AP2 inh, Efflux pump mplx, DSG3 Ab inh)
CCOC(=O)N1CCN(C(=O)c2c(N)no[n+]2[O-])CC1	none
Cc1ccc(C(=O)NC(=S)NNC(=O)c2ccccc2)cc1	none
O=C(OCc1nnc(-c2ccccc2)o1)c1cc([N+](=O)[O-])ccc1Cl	DSG3 Ab inh 71
CN(c1ccccc1)S(=O)(=O)c1cccc(NC(=O)C2=NNC(=O)CC2)c1	DSG3 Ab inh 5.4
Cc1cccc(-n2ncc3c(NCCCN4CCCC4=O)ncnc32)c1	Neddyl block 38 (no result: DSG3 Ab inh)
COC(=O)c1ccc(NC(=O)C2C3CCC(C3)C2C(=O)O)cc1 (centres undefined)	none
Cn1c2ccccc2c2cc(/C=N/NC(=O)c3ccc(O)cc3O)ccc21	Neddyl block 68
COC(=O)[C@H](CCSC)NC(=O)c1cc2c(cn1)[nH]c1ccccc12	none
CCOc1ccc(C(=O)CN2C(=O)NC3(CCCc4ccccc43)C2=O)cc1 (centres undefined)	none (no result: Arrestin-AP2 inh, Efflux pump mplx)
CC(=O)Nc1ccc(C(=O)Nc2ccc(S(=O)(=O)N3CCOCC3)cc2)cc1	none
COc1cc(C(=O)NCCc2ccc(F)cc2)ccc1OCC(=O)N1CCOCC1	DSG3 Ab inh 86.4
Cc1nc2ccc(NC(=O)c3ccc(S(=O)(=O)N4CCOCC4)cc3)cc2s1	DSG3 Ab inh 81
C/C=C/c1ccc(OCC(=O)N2CCc3cc(OC)c(OC)cc3C2)c(OC)c1	none
O=C(O)c1cccc(-c2ccc(/C=N/Nc3ccc([N+](=O)[O-])cc3)o2)c1	none
CCOc1ccc(C(=O)OCC(=O)Nc2cc(S(=O)(=O)N3CCOCC3)ccc2N2CCOCC2)cc1	DSG3 Ab inh -19 (no result: Efflux pump mplx)
CCOC(=O)C1(Cc2cccc(OC)c2)CCCN(C(=O)CCN2CCCO2)C1 (centres undefined)	none
Cc1oc(-c2ccc(Cl)cc2)nc1CS(=O)CC(=O)NCc1ccccc1 (centres undefined)	DSG3 Ab inh 66.6
NS(=O)(=O)c1ccc(CCNC(=O)c2ccc3nc4ccc(Cl)cc4c(=O)n3c2)cc1	Neddyl block 47.0
COc1ccc(OC/C(O)=C(\C#N)c2nc3ccccc3[nH]2)cc1	DSG3 Ab inh 16
CCN(C[C@H]1N[C@@](C)(C(=O)OC)[C@H]2C(=O)N(C)C(=O)[C@@H]12)C(=O)Nc1ccc(C)cc1	none
O=C(NCCCCc1ccccc1)Nc1ccc(F)cc1F	DSG3 Ab inh 92.4
CC(C(=O)O)N1C(=O)/C(=C/C=C/c2ccco2)SC1=S (centres undefined)	DSG3 Ab inh 69.1
COc1ccc(C(=O)Nc2ccc3c(c2)n(C)c(=O)n3C)cc1OC	none
Cc1nc2c(-c3ccccc3)c[nH]n2c(=O)c1Cc1ccccc1	DSG3 Ab inh 64 (not shown: Neddyl block)
Cc1onc(-c2ccccc2)c1C(=O)OCc1nnc(-c2ccc([N+](=O)[O-])cc2)o1	none
